Test results reported in ChEMBL document CHEMBL1949636, “Optimization of phenylacetic acid derivatives for balanced CRTH2 and DP dual antagonists” (Bioorg Med Chem Lett, 2012).
pIC50: −log10 of the molar value.

Assays:
[1] = biological target: T1, Prostaglandin D2 receptor 2 (Homo sapiens, UniProt Q9Y5Y4); experiment: Displacement of [3H]PGD2 from human CRTH2 receptor expressed in HEK293 cells by scintillation counting in presence of 0.5% BSA; assay type: cell-based
T1 sequence (Q9Y5Y4 whole entry): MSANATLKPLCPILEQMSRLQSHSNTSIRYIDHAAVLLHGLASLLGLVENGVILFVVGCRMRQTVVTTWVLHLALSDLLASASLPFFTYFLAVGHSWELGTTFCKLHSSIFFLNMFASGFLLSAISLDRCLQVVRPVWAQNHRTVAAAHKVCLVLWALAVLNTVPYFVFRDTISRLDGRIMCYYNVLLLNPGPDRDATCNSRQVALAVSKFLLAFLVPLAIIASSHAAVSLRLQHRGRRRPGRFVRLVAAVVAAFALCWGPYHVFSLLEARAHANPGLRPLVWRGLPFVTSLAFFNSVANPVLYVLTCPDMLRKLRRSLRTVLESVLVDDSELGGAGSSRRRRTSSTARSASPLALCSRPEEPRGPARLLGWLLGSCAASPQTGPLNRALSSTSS
Method in brief: (§1)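 Radioligand binding to intact HEK 293 cells stably expressing human CRTH2 or DP. Cells incubated with [3H]-PGD2 and increasing compound concentrations in binding buffer containing 0.5% BSA. After washing, bound [3H]-PGD2 counted by scintillation. […] Mean of three experiments; standard deviation 30%.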

[2] = biological target: T2, Prostaglandin D2 receptor (Homo sapiens, UniProt Q13258); experiment: Displacement of [3H]PGD2 from human DP receptor expressed in HEK293 cells by scintillation counting in presence of 0.5% BSA; assay type: cell-based; method in brief: as §1
T2 sequence (Q13258 whole entry): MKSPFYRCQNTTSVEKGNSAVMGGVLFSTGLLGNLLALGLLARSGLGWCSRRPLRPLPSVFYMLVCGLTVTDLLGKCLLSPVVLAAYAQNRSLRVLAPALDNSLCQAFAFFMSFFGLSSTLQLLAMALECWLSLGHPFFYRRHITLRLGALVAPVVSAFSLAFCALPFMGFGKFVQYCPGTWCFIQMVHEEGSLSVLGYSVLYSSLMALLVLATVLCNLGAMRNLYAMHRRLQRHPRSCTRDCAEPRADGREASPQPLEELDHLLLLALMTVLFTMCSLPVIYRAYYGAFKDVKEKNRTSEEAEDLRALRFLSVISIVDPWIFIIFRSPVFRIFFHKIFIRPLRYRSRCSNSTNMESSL

[3] = biological target: T1, Prostaglandin D2 receptor 2; experiment: Displacement of [3H]PGD2 from human CRTH2 receptor expressed in HEK293 cells by scintillation counting in presence of 50% plasma; assay type: cell-based
Method in brief: (§2)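 Whole-cell [3H]-PGD2 binding on HEK 293 cells stably expressing human CRTH2 or DP, run in binding buffer containing 50% human plasma. Test compound added at increasing concentrations. Cells washed, and remaining bound radioligand measured by scintillation counting. Mean of three experiments; standard deviation 30%.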

[4] = biological target: T2, Prostaglandin D2 receptor; experiment: Displacement of [3H]PGD2 from human DP receptor expressed in HEK293 cells by scintillation counting in presence of 50% plasma; assay type: cell-based; method in brief: as §2
[5] = biological target: T3, Prostaglandin D2 receptor 2 (Homo sapiens) (UniProt Q9Y5Y4); experiment: Antagonist activity at CRTH2 receptor in human eosinophol assessed as inhibition of PGD2-induced eosinophol shape change preincubated for 10 mins prior PGD2 stimulation measured after 10 mins by FACS flow cytometry; assay type: functional
T3 sequence (whole entry): T1 sequence (Q9Y5Y4 whole entry)
Method in brief: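 Granulocytes enriched from normal donor peripheral blood by density-gradient centrifugation; erythrocytes removed by ACK lysis. Cells pre-incubated 10 min at room temperature with antagonist or vehicle (0.05% DMSO), then stimulated with PGD2 (600–0.003 nM, 1:3 dilution) 10 min at 37 °C. Fixed in 1% final paraformaldehyde. Eosinophils gated as FL2-positive; geometric mean forward scatter used to derive IC50.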

[6] = biological target: T4, Prostaglandin D2 receptor (Homo sapiens) (UniProt Q13258); experiment: Antagonist activity at DP receptor in PGD2-stimulated human platelets in 80% whole blood assessed as inhibition of IBMX-stimulated cAMP production preincubated for 30 mins prior PGD2 stimulation measured after 60 mins by immunoassay; assay type: functional, tissue-based
T4 sequence (whole entry): T2 sequence (Q13258 whole entry)
Method in brief: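 IBMX added to human whole blood at 1 mM final. Treated blood incubated with antagonist 30 min at 37 °C, then transferred to PGD2 at various concentrations for 60 min at 37 °C. Blood lysed and cAMP measured by direct immunoassay. PGD2-stimulated cAMP curves fitted with a Hill model.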

Row | SMILES | pIC50 [1] | pIC50 [2] | pIC50 [3] | pIC50 [4] | Kb [5] | Kb [6]
1 | CCCCNC(=O)c1ccc(S(=O)(=O)c2ccc(CC(=O)O)cc2)c(NS(=O)(=O)c2ccc(Cl)cc2Cl)c1 | 6.40 | < 5.00 | – | – | – | –
2 | CCCCNC(=O)c1ccc(Oc2ccc3c(CC(=O)O)coc3c2)c(NS(=O)(=O)c2ccc(Cl)cc2Cl)c1 | 8.30 | 8.30 | – | – | – | –
3 | CCCCNC(=O)c1ccc(Cc2ccc(CC(=O)O)cc2OC)c(NS(=O)(=O)c2ccc(Cl)cc2Cl)c1 | 8.70 | 8.22 | – | – | – | –
4 | CCCc1cc(-c2ccc(Oc3ccc(CC(=O)O)cc3OC)c(NS(=O)(=O)c3ccc(Cl)cc3Cl)c2)n[nH]1 | 8.70 | 8.40 | 8.10 | 7.34 | 0.084 nM | 5 nM
5 | CCc1noc(-c2ccc(Oc3ccc(CC(=O)O)cc3OC)c(NS(=O)(=O)c3ccc(Cl)cc3Cl)c2)n1 | 6.11 | 7.64 | – | – | – | –
6 | CCc1nc(-c2ccc(Oc3ccc(CC(=O)O)cc3OC)c(NS(=O)(=O)c3ccc(Cl)cc3Cl)c2)n[nH]1 | 8.22 | 7.82 | – | – | – | –
7 | CCCCNC(=O)c1ccc(Oc2ccc3c(c2)OCC3CC(=O)O)c(NS(=O)(=O)c2ccc(Cl)cc2Cl)c1 (stereo not drawn) | 6.24 | 6.82 | – | – | – | –
8 | CCCCNC(=O)c1ccc([S+]([O-])c2ccc(CC(=O)O)cc2)c(NS(=O)(=O)c2ccc(Cl)cc2Cl)c1 (stereo not drawn) | 6.18 | < 5.00 | – | – | – | –
9 | CCCCNC(=O)c1ccc(Oc2ccc3c(CC(=O)O)c[nH]c3c2)c(NS(=O)(=O)c2ccc(Cl)cc2Cl)c1 | 8.52 | 7.08 | – | – | – | –
10 | CCCCNC(=O)c1ccc(Sc2ccc(CC(=O)O)cc2)c(NS(=O)(=O)c2ccc(Cl)cc2Cl)c1 | 7.68 | 6.20 | – | – | – | –
11 | CCCCNC(=O)c1ccc(Oc2ccc(CC(=O)O)cn2)c(NS(=O)(=O)c2ccc(Cl)cc2Cl)c1 | 6.51 | 6.32 | – | – | – | –
12 | CCCc1nc(-c2ccc(Oc3ccc(CC(=O)O)cc3OC)c(NS(=O)(=O)c3ccc(Cl)cc3Cl)c2)n[nH]1 | 8.40 | 8.00 | – | – | – | –
13 | CCCCNC(=O)c1ccc(Oc2ccc(CC(=O)O)nc2)c(NS(=O)(=O)c2ccc(Cl)cc2Cl)c1 | 8.00 | 6.64 | – | – | – | –
14 | CCCc1nc(-c2ccc(Oc3ccc(CC(=O)O)cc3OC)c(NS(=O)(=O)c3ccc(Cl)cc3Cl)c2)c[nH]1 | 8.70 | 8.00 | 7.70 | 6.96 | 0.18 nM | 50 nM
15 | CCCCNC(=O)c1ccc(Oc2ccc3c(ccn3CC(=O)O)c2)c(NS(=O)(=O)c2ccc(Cl)cc2Cl)c1 | 8.70 | 7.54 | – | – | – | –
